Laboratory results as given in PMC4481138 (Nuclear medicine and biology, 2015).

Key:
[1] = Paired-label biodistribution in normal mice; assay type: in vivo, Balb/c mice; settings: for heart uptake after DMI pretreatment as percent of controls: experiment [^18F]FPOBBG / [^125I]MIBG; for heart uptake after DMI pretreatment: DMI 10 mg per kg i.p. 30 min before tracer
Outline: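 Balb/c mice received the radiotracer pair in 100 μL PBS via tail vein: 185 kBq radioiodinated reference plus 296 kBq 18F test compound. Groups of 5 were killed by isoflurane overdose at 1, 2 and 4 h. Organs and blood were blot-dried, weighed and dual-channel gamma counted, giving %ID/g. For blocking, DMI 10 mg per kg i.p. was given 30 min pre-tracer, with sacrifice 1 h later. Co-administered agents were compared by paired 2-tailed t-test.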

[2] = test system: UVW-NAT cells; settings: cited from earlier work
[3] = test system: SK-N-SH human neuroblastoma cells; assay: Paired-label uptake by NET-expressing tumor cells; assay type: cell-based; settings: 2 h, 37 °C, absence of inhibitor, paired-label [^18F]FPOIBG / [^125I]MIBG
Outline: (§1)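 Cells were seeded at 5 × 10^5/well and held overnight at 37 °C, 5% CO2 (SK-N-SH: RPMI 1640 + FCS; SK-N-BE(2c): DMEM, 15% FCS; UVW-NAT: MEM, 10% FCS, 1 g/L geneticin), then PBS-washed into fresh medium. Tracers were co-incubated 2 h at 37 °C (~3.7 kBq radioiodinated, 18.5 kBq 18F). Parallel desipramine wells gave non-specific uptake. NaOH lysates and supernatants were dual-label gamma-counted and reported as % input dose.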

[4] = test system: UVW human glioma cells transfected to express NET (UVW-NAT); assay: Paired-label uptake by NET-expressing tumor cells; assay type: cell-based; settings: 2 h, 37 °C, absence of inhibitor, paired-label [^18F]FPOIBG / [^125I]MIBG
Outline: as §1

[5] = test system: SK-N-BE(2c) human neuroblastoma cells; assay: Paired-label uptake by NET-expressing tumor cells; assay type: cell-based; settings: SK-N-BE(2c) cells, 2 h, 37 °C, absence of inhibitor, paired-label [^18F]FPOIBG / [^125I]MIBG
Outline: as §1

[6] = cited from earlier work
[7] = test system: PC-12 rat pheochromocytoma xenografts; settings: 8 h, single label format, PC-12 xenograft mice; cited from earlier work
[8] = test system: three NET-expressing cell lines (SK-N-SH, UVW-NAT, SK-N-BE(2c)); assay type: cell-based, human; settings: 2 and 4 h, specific uptake (Figure 3)
Outline: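 NET-expressing human cells (SK-N-SH, SK-N-BE(2c), NET-transfected UVW glioma) were plated at 5 × 10^5 per well and cultured overnight at 37°C, 5% CO2. They were washed, given fresh medium and incubated with the radioiodine pair (about 3.7 kBq each) at 37°C for 2 and 4 h, with or without desipramine. After cold PBS washes, cells were lysed with 1 N NaOH at 37°C, 10 min twice. Dual-label gamma counting gave cell-associated fraction of total radioactivity.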

[9] = test system: SK-N-SH cells; settings: cited from earlier work
[10] = target: norepinephrine transporter (NET) (Bos taurus, UniProt P51143); assay type: cell-based, human; settings: read-out: IC50, competitive inhibition of [^125I]MIBG uptake; UVW-NAT cells, 2 h at 37 °C, unlabeled compound 10^−9 to 10^−3 M
norepinephrine transporter (NET), sequence (P51143 whole entry): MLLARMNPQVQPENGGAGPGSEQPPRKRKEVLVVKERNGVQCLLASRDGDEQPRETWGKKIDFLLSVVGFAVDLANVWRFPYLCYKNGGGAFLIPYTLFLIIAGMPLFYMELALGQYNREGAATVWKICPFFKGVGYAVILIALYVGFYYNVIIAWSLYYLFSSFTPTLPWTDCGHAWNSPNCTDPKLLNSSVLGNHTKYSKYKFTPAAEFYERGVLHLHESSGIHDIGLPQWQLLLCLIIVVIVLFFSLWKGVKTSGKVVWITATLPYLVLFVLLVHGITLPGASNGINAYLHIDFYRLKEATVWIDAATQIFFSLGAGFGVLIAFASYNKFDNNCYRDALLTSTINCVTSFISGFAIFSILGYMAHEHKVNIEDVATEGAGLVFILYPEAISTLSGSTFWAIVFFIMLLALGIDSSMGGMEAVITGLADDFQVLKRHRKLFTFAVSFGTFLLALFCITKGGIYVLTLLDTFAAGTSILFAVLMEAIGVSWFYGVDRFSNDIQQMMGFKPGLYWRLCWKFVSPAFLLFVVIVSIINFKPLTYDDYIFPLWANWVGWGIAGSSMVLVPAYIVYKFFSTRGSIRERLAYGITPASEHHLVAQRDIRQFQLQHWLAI
Outline: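 UVW-NAT cells (NET-transfected human glioma; MEM, 10% FCS, 1 g/L geneticin) seeded at 8 × 10^4/well and held overnight at 37 °C. After cold-PBS washes, fresh medium, [125I]MIBG (3.7 kBq) and unlabeled competitor (10−9 to 10−3 M final) were added for 2 h at 37 °C. Cells were washed, lysed in 1 N NaOH and gamma-counted with supernatants and input standards. IC50 came from nonlinear regression of uptake versus concentration.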

[11] = i.v., 1 h, no DMI (controls), paired-label
[12] = i.v., 2 h, paired-label [^18F]FPOBBG / [^125I]MIBG
[13] = i.v., 4 h, paired-label [^18F]FPOBBG / [^125I]MIBG

N=C(N)NCc1ccc(OCCC[18F])c(Br)c1 [[^18F]FPOBBG, 4-(3-[^18F]Fluoropropoxy)-3-bromobenzylguanidine]
heart uptake after DMI pretreatment as percent of controls ([1]; 1 h): 73%
heart uptake [1, 11]: 21.1 ± 5.6 % ID/g
heart uptake [1, 12]: 20.1 ± 2.4 % ID/g
heart uptake [1, 13]: 16.5 ± 2.3 % ID/g

N=C(N)NCc1cccc([131I])c1 [MIBG, meta-iodobenzylguanidine]
uptake in UVW-NAT cells compared to that in SK-N-BE(2c) [2]: two-fold higher

NC(N)=NCc1cccc([125I])c1 [[^125I]MIBG]
uptake (cell-associated radioactivity as percentage of input dose) [3]: 57.3 ± 8.1%
uptake (cell-associated radioactivity as percentage of input dose) [4]: 82.7 ± 8.9%
uptake (cell-associated radioactivity as percentage of input dose) [5]: 66.3 ± 3.6%
heart uptake after DMI pretreatment as percent of controls ([1]; 1 h): 69%
heart uptake after DMI pretreatment as percent of control values ([1]; 1 h, experiment with co-injected [^18F]FPOIBG): 57%
heart uptake [1, 11]: 18.7 ± 7.7 % ID/g
heart uptake [1, 12]: 16.1 ± 1.4 % ID/g
heart uptake [1, 13]: 10.2 ± 0.9 % ID/g
reduction of myocardial uptake by DMI pretreatment [6]: 42 ± 4%

NC(N)=NCc1cccc([76Br])c1 [[^76Br]MBBG, ^76Br-meta-bromobenzylguanidine]
reduction of myocardial uptake by DMI pretreatment [6]: 64 ± 3%
uptake in both tumor and heart relative to [^123I]MIBG [7]: about 4 fold

N=C(N)NCc1cccc([131I])c1 [[^131I]MIBG]
reduction of heart uptake by DMI ([1]; 1 h, experiment with co-injected [^125I]FPOIBG): 51%

N=C(N)NCc1ccc(OCCC[18F])c(I)c1 [[^18F]FPOIBG, 4-(3-[^18F]Fluoropropoxy)-3-iodobenzylguanidine]
uptake (cell-associated radioactivity as percentage of input dose) [3]: 10.2 ± 1.5%
uptake (cell-associated radioactivity as percentage of input dose) [4]: 39.6 ± 13.4%
uptake (cell-associated radioactivity as percentage of input dose) [5]: 13.3 ± 2.5%
heart uptake after DMI pretreatment ([1]; 1 h): 13.2 ± 3.3 % ID/g
bone uptake relative to that of [^18F]FPOBBG ([1]; 4 h, indicator of defluorination): about 4 fold
myocardial uptake as percent of that of [^125I]MIBG ([1]; i.v., three time points (1, 2, 4 h), paired-label): 72–74%

N=C(N)NCc1ccc(OCCCF)c([125I])c1 [[^125I]FPOIBG, 4-(3-Fluoropropoxy)-3-[^125I]iodobenzylguanidine]
uptake as percent of [^131I]MIBG [8]: 31–53%
hepatic (liver) uptake compared with co-injected radioiodinated MIBG [1]: lower liver uptake
heart uptake after DMI pretreatment ([1]; 1 h): 17.8 ± 1.8 % ID/g
thyroid uptake (indicator of deiodination) ([1]; compared with [^131I]MIBG): relatively low
heart uptake as percent of that of [^131I]MIBG ([1]; i.v., 1–4 h, paired-label): 41–61%

N=C(N)NCc1ccc([18F])c(I)c1 [[^18F]FIBG, 4-[^18F]fluoro-3-iodobenzylguanidine]
uptake in SK-N-SH cells, higher than that of co-incubated n.c.a. [^125I]MIBG [9]: about 15%

N=C(N)NCc1ccc(OCCCF)c(Br)c1 [FPOBBG, 4-(3-Fluoropropoxy)-3-bromobenzylguanidine]
IC50 [10]: 11 ± 2.9 µM

N=C(N)NCc1ccc(OCCCF)c(I)c1 [FPOIBG, 4-(3-Fluoropropoxy)-3-iodobenzylguanidine]
IC50 [10]: 20 ± 0.1 µM

N=C(N)NCc1cccc(I)c1 [MIBG, meta-iodobenzylguanidine]
IC50 [10]: 1.5 ± 1.1 µM
